MrgX1 agonist: agonists of human MrgX1 receptor, primary screen, HEK293 cells, Fluo-4 calcium flux | 0.44% of 310,000 active | B-score at 10 µM | Mas-related G-protein coupled receptor member X1 (Homo sapiens), Q96LB2 | Fluo-4 calcium fluorescence, agonist mode; hits give high values;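 active means calcium response B-score plate-corrected fluorescence ratio at least 3 library SD, with starting fluorescence B-score inside 5 SD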
Target sequence (Q96LB2 whole entry, looked up): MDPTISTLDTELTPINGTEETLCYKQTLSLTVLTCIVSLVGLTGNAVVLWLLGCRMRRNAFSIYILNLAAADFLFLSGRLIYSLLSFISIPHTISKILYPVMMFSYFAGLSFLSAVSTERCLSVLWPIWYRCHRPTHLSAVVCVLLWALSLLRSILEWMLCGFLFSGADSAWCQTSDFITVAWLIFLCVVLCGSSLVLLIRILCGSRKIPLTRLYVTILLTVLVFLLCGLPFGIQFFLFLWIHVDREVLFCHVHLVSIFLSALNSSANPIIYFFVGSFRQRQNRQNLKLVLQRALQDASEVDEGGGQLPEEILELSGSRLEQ
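Assay system: MrgX1-expressing HEK293 cells / Amount: fifteen thousand cells per well / Doses: test compound in the initial addition of three / Timing: cells plated overnight, dye loaded 0.5 h 37 °C, 0.5 h room temperature / Technique: kinetic calcium dye fluorescence, Fluo-4 NW / Control set: positive and negative controls per plate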
RGS4 pot: RGS4 potentiators or activators, primary screen, cell-based, HEK293 M3R inducible RGS4, calcium flux; carbachol calcium flux Fluo4; hits give low values; B-score at 10 µM; 0.92% of 310,000 active; AID 463111, 2010;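 active means B-score of the integrated calcium signal more than 4 SD below the library mean, with starting fluorescence not abnormally high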;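 further: negative B-score means reduced calcium response which marks RGS4 activation or potentiation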
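System: HEK293 FlpIn-TREx cells, stable M3R, doxycycline-inducible RGS4. Timing: overnight RGS4 induction, 30 min dye load 37 °C, 20 min compound RT. Also added: carbachol, ECmax concentration. Measured by: Fluo4 fluorescence kinetic imaging of calcium. Evaluation: integrated calcium ratio converted to B score.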
MrgX1 antag: antagonists of human MrgX1 receptor, primary screen, HEK293 cells, Fluo-4 calcium flux; 1.3% of 310,000 active; AID 588676, 2011; BAM8-22 antagonism; hits give low values; B-score at 10 µM;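 active means calcium-response B-score plate-corrected more than 3 library SD below zero, starting fluorescence within 5 deviations, no agonist response on first addition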;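 further: peak minus trough fluorescence over baseline after final BAM8-22 challenge near maximal dose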
RGS4 block: RGS4 inhibitors, primary screen, cell-based, HEK293 M3R inducible RGS4, calcium flux | B-score at 10 µM | Fluo-4 calcium flux; hits give high values; triggered by carbachol at its EC20 | 0.45% of 310,000 active;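 active means B-score, a plate-corrected calcium signal, over three deviations above library mean, with baseline fluorescence within five deviations of library mean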;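 further: RGS4 expression induced by doxycycline in cells with stable M3 receptor; B-score is computed from the integrated fluorescence ratio over baseline after carbachol; higher B-score means a larger calcium signal and so more RGS4 inhibition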
Target sequence (P49798 whole entry, looked up): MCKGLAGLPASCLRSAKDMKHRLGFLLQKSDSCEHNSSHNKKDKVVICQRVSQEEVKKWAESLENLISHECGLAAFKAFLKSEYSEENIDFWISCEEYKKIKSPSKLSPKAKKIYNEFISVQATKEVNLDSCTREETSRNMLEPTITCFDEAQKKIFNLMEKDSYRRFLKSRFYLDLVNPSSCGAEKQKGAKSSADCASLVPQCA
MrgX1 PAM: positive allosteric modulators of MrgX1, primary screen, HEK293 cells, Fluo-4 calcium flux; Mas-related G-protein coupled receptor member X1 (Homo sapiens), Q96LB2; FDSS; hits give high values; B-score at 10 µM; 0.63% of 310,000 active;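 active means plate-corrected calcium response at least 3 library SD above typical, normal starting fluorescence, not activating the receptor alone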;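 further: compound read alongside a low EC10 to EC30 dose of BAM8-22 agonist; peak minus trough fluorescence over baseline measured at the second addition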
RGS4 activ val: reduced carbachol calcium response, RGS4-induced M3R cells, confirmation, RGS4 activator project, cell-based, HEK293 M3R/RGS4 inducible, calcium flux, duplicate; shares compounds with RGS4 pot; carbachol calcium flux Fluo4; inhibition, % at 10 µM; 89% of 1,100 active; AID 602282, 2012;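 active means inhibition above 3 SD of the buffer control wells, cut at about 41% in these data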;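 further: signal is the integrated peak-minus-minimum Fluo4 fluorescence over baseline ratio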
RGS4 act ctr: activity in cells without induced RGS4 expression; shares compounds with RGS4 pot; HEK293 M3R non-induced RGS4, Fluo4 calcium flux; after carbachol challenge at its EC90; inhibition, % at 10 µM; 82% of 1,100 active;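 active means inhibition exceeding 3 SD of buffer-only control wells, cut at about 26% in these data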;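 further: percent drop in integrated peak-minus-baseline over baseline Fluo4 ratio after carbachol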
Numbers stand for hits. Most compounds without a hit are left out; they make up all but 3.5% or so of the library.

For Cc1c(Cl)c([N+](=O)[O-])nn1CCCC(=O)N1CCN(c2ccccc2)CC1 the results were MrgX1 agonist inactive, RGS4 pot inactive, MrgX1 antag -5.28, RGS4 block inactive and MrgX1 PAM inactive.
COc1ccc(N/C(C)=C/C(=O)c2ccccc2)cc1 was read as MrgX1 agonist inactive, RGS4 pot inactive, MrgX1 antag inactive, RGS4 block inactive and MrgX1 PAM inactive.
`COc1ccccc1C(=O)NCC1CCN(c2ccc(S(=O)(=O)N3CCOCC3)cc2)CC1` gave MrgX1 agonist inactive, RGS4 pot -7.8, MrgX1 antag inactive, RGS4 block inactive, MrgX1 PAM inactive, RGS4 activ val 93 and RGS4 act ctr 86.
Cc1ccc(N2C(=O)CSC2c2c(F)cccc2Cl)cc1 (configuration not stated) was read as MrgX1 agonist inactive, RGS4 pot -10, MrgX1 antag inactive, RGS4 block inactive, MrgX1 PAM inactive, RGS4 activ val 93 and RGS4 act ctr 92.
For CCOC(=O)/C(C#N)=C\c1ccc2c(c1)OCO2 the results were MrgX1 agonist inactive, RGS4 pot inactive, MrgX1 antag inactive, RGS4 block inactive and MrgX1 PAM inactive.
For COc1ccc(CCNC(=O)CCC(=O)N2CC(C)Oc3ccc(Cl)cc32)cc1OC (configuration not stated) the results were MrgX1 agonist inactive, RGS4 pot inactive, MrgX1 antag inactive, RGS4 block inactive and MrgX1 PAM inactive.
`O=C(CNC1CCCC1)Nc1ccc(N2CCCCCC2)cc1` gave MrgX1 agonist inactive, RGS4 pot -7.96, MrgX1 antag inactive, RGS4 block inactive, MrgX1 PAM inactive, RGS4 activ val 83.5 and RGS4 act ctr 35.8.
For CCOC(=O)COc1nc(-c2ccccc2)cc(-c2ccco2)c1C#N the results were MrgX1 agonist inactive, RGS4 pot -7.7, MrgX1 antag inactive, RGS4 block inactive, MrgX1 PAM inactive, RGS4 activ val 88 and RGS4 act ctr 54.
Screening CC1(C)CC(=O)C(=Cc2cn(CCC#N)nc2-c2ccc(Cl)cc2)C(=O)C1 returned MrgX1 agonist inactive, RGS4 pot inactive, MrgX1 antag inactive, RGS4 block inactive and MrgX1 PAM inactive.
Screening S=C(Nc1ccc(Cl)cc1Cl)Nc1ccccc1Oc1ccccc1 returned MrgX1 agonist inactive, RGS4 pot inactive, MrgX1 antag inactive, RGS4 block inactive and MrgX1 PAM inactive.
`CCOC(=O)c1c(NC(=O)CSc2nnnn2-c2ccc3c(c2)OCCO3)sc(C)c1C` gave MrgX1 agonist inactive, RGS4 pot -9.5, MrgX1 antag inactive, RGS4 block inactive, MrgX1 PAM inactive, RGS4 activ val 84 and RGS4 act ctr 32.
For Cc1ccccc1CN1C(=O)/C(=C\c2ccc(C(=O)NCCN3CCOCC3)cc2)Sc2ccccc21 the results were MrgX1 agonist inactive, RGS4 pot -12, MrgX1 antag inactive, RGS4 block inactive, MrgX1 PAM inactive, RGS4 activ val 90 and RGS4 act ctr 81.
CN(C)C(CNC(=O)c1ccc(C2SCCS2)cc1)c1ccccc1 (configuration not stated) was read as MrgX1 agonist inactive, RGS4 pot -10, MrgX1 antag inactive, RGS4 block inactive, MrgX1 PAM inactive, RGS4 activ val 94 and RGS4 act ctr 80.
CC(=O)N1CCOc2ccc(S(=O)(=O)N3CCC(C(=O)Nc4ccc(C)cc4C)CC3)cc21 was read as MrgX1 agonist inactive, RGS4 pot -8.6, MrgX1 antag inactive, RGS4 block inactive, MrgX1 PAM inactive, RGS4 activ val inactive and RGS4 act ctr inactive.
`Cc1cccc(-c2noc(CCC(=O)Nc3ccccc3)n2)c1` gave MrgX1 agonist inactive, RGS4 pot inactive, MrgX1 antag inactive, RGS4 block inactive and MrgX1 PAM inactive.
For Cc1nnc(SCC(=O)Nc2cc(-c3cc(C)c(C)cc3C)nn2-c2ccccc2)s1 the results were MrgX1 agonist inactive, RGS4 pot inactive, MrgX1 antag inactive, RGS4 block inactive and MrgX1 PAM inactive.
Screening Cc1cc(C)c(C#N)c(SCC(O)COc2ccc(Br)cc2)n1 (configuration not stated) returned MrgX1 agonist inactive, RGS4 pot -13, MrgX1 antag inactive, RGS4 block inactive, MrgX1 PAM inactive, RGS4 activ val 94 and RGS4 act ctr 94.
`COc1cc(-c2cc(-c3ccc(N)cc3)[nH]c(=O)c2C#N)cc(OC)c1OC` gave MrgX1 agonist inactive, RGS4 pot -8, MrgX1 antag inactive, RGS4 block inactive, MrgX1 PAM inactive, RGS4 activ val inactive and RGS4 act ctr inactive.
CSc1n[nH]c(NC(C)=O)n1 was read as MrgX1 agonist inactive, RGS4 pot inactive, MrgX1 antag inactive, RGS4 block inactive and MrgX1 PAM inactive.
Screening CCOC(=O)COc1nc2c(c(-c3ccco3)c1C#N)CCc1ccccc1-2 returned MrgX1 agonist inactive, RGS4 pot -7.8, MrgX1 antag inactive, RGS4 block inactive, MrgX1 PAM inactive, RGS4 activ val 82 and RGS4 act ctr 37.
For Cc1cc(C(=O)NCc2cccc(Cl)c2)c2ccccc2n1 the results were MrgX1 agonist inactive, RGS4 pot inactive, MrgX1 antag inactive, RGS4 block inactive and MrgX1 PAM inactive.
Screening CSc1nc2ccc(S(=O)(=O)N(C)C)cc2s1 returned MrgX1 agonist inactive, RGS4 pot inactive, MrgX1 antag inactive, RGS4 block inactive and MrgX1 PAM inactive.
`COc1ccc2c(CC(=O)N[C@@H](Cc3ccccc3)C(=O)O)cc(=O)oc2c1` gave MrgX1 agonist inactive, RGS4 pot inactive, MrgX1 antag inactive, RGS4 block inactive and MrgX1 PAM inactive.
`COc1ccc(S(=O)(=O)N2CCN(Cc3ccc4c(c3)OCO4)CC2)cc1` gave MrgX1 agonist inactive, RGS4 pot -11, MrgX1 antag inactive, RGS4 block inactive, MrgX1 PAM inactive, RGS4 activ val 62 and RGS4 act ctr 84.
For COc1ccc(S(=O)(=O)N(C)C)cc1NC(=O)[C@H](Cc1ccccc1)N1C(=O)c2ccccc2C1=O the results were MrgX1 agonist inactive, RGS4 pot -9.4, MrgX1 antag inactive, RGS4 block inactive, MrgX1 PAM inactive, RGS4 activ val 93 and RGS4 act ctr 58.
CC(C)NS(=O)(=O)c1ccc(NC(=O)C(C)Oc2ccc(C(=O)c3ccccc3)cc2)cc1 (configuration not stated) was read as MrgX1 agonist inactive, RGS4 pot -7.7, MrgX1 antag -8.6, RGS4 block inactive, MrgX1 PAM inactive, RGS4 activ val 70 and RGS4 act ctr 74.
